pEC50, pIC50: −log10 of the molar value.

In series [1] the test system is Pf3D7. The following applies: read-out: Pf3D7 blood stage EC50; blood stage proliferation; cited from earlier work.
Series [2] is described as follows: HepG2 CellTiter-Glo cytotoxicity assay. Format: cell-based, human. The following applies: human, HepG2 cells. In outline: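 HepG2 cells were grown in DMEM with 10% FBS, 1% NEAA and 1% L-glutamine, without antibiotics. They were seeded at 4000 cells/well and left overnight at 37 °C, 5% CO₂. Test compound was added at 200 nM or 2 μM, in quadruplicate, with DMSO held constant, for 48 h. Viability was read by CellTiter-Glo 2 luminescence. % viability is the average of two experiments.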
(Cellular ATP, detected with luciferase, serves as a proxy for viable cell number.)

The target of series [3] is T1, PfGSK3 (Plasmodium falciparum, UniProt O77344).
T1 sequence (O77344 1-440): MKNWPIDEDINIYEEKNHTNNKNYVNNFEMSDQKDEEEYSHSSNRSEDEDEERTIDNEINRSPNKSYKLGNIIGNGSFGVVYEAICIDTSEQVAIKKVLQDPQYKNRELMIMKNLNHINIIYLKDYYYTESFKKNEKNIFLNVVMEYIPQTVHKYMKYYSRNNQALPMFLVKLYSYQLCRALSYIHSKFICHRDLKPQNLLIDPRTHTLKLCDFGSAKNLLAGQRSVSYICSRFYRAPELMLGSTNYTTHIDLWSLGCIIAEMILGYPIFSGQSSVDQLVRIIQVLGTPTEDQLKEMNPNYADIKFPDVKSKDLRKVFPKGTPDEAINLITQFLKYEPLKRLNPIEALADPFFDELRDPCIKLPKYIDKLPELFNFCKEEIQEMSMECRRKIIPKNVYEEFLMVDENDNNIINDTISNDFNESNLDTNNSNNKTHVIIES
The series can be described thus: KinaseSeeker split luciferase assay on PfGSK3. The following applies: screen at 1 μM. Format: biochemical. A digest of the protocol:
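Split-luciferase binding assay: lysate with Cfluc-PfGSK3 fusion plus Fos-Nfluc, incubated 2 h with test compound in DMSO (or DMSO control) and a kinase-specific probe. Luminescence was read immediately after luciferin reagent. % inhibition = (control − sample)/control × 100. Compounds were first counter-screened against split luciferase, then screened at 1 μM.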

Series [4] has as its target T2, PfPK6 (Plasmodium falciparum, UniProt Q8IDW1).
T2 sequence (Q8IDW1 1-305): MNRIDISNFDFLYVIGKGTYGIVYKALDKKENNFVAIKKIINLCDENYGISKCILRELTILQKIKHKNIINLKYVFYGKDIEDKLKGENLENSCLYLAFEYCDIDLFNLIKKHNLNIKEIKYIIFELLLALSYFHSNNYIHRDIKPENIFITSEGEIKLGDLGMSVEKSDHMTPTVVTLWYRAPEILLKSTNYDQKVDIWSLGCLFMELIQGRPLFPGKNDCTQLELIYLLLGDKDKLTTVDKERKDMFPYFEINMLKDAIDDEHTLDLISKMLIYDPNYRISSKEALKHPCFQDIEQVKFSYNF
The series can be described thus: KinaseSeeker split luciferase assay on PfPK6. Format: biochemical. The settings on record: compared to IKK16.

Series [5] has as its system PfCDPK1. The following applies: read-out: PfCDPK1 IC50; cited from earlier work.

What is called pEC50 is the EC50 on a negative log10 scale, so that one unit is a factor of ten. `Cc1cn2c(-c3ccnc(NCC4CC4)n3)c(-c3ccc(F)c(NS(C)(=O)=O)c3)nc2cc1CN(C)C` [ML10]: in series [1], the pEC50 is 8.68. The term viability denotes a read-out of living cells in per cent, often relative to untreated cells. Low readings indicate a greater loss of cells, high ones better survival. For the molecule `c1ccc2sc(-c3ccnc(Nc4ccc(CN5CCC(N6CCCC6)CC5)cc4)n3)cc2c1` [Compound 12, 4-(Benzo[b]thiophen-2-yl)-N-(4-((4-(pyrrolidin-1-yl)piperidin-1-yl)methyl)phenyl)pyrimidin-2-amine], in series [2], the viability at 48 h, 200 nM turned out to be 100%. Besides, in series [3], the “activity on PfGSK3, in words” value is on record as “abolished activity”. For the same molecule, the “fold increase in potency on PfPK6” value in series [4] is given as around 3 fold. By pIC50 is commonly meant the IC50 on a negative log10 scale, so that one unit is a factor of ten. As for `N[C@H]1CC[C@H](Nc2nc(Nc3ccc(C(=O)N4CCCCC4)cc3)c3ncn(-c4cccc(F)c4)c3n2)CC1` [Purfalcamine], the pIC50 in series [5] is 7.77.

(Values after article PMC9574854 (Journal of Medicinal Chemistry, 2022).)
